From publication PMC3738169 (Journal of medicinal chemistry, 2012)
Each block holds one molecule with its values, some of them ahead of it.

How the values were obtained:
[1] = system: p-Akt T308 in prostate cancer LNCaP cells; experiment: p-Akt T308 Western blot in LNCaP cells; format: cell-based; settings: LNCaP cells incubated with 11, 3 h, dose-response, control PBS
Summary of the method: (§1)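 Cells were seeded at 4×105 per 6 cm dish, grown 48 h to about 80% confluence, then exposed to test compound for 3 h with PBS as control. C4-2LucBAD cells were in RPMI 1640, serum-free for 18 h beforehand. LNCaP cells were in T-Medium with 2.5% FBS. U-87 MG cells were in DMEM, serum-free. HEPES pH 7.4 lysates with protease and phosphatase inhibitors were blotted for p-Akt T308, Akt and β-actin.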

[2] = system: p-Akt T308 in breast cancer BT-549 cells; experiment: C4-2 conditioned medium assay; format: cell-based; settings: 11 incubated in media conditioned by BT-549 cells
Summary of the method: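 Test compound held 6 h at 37 °C (5% CO2, humidified) in serum-free medium on producer cells; this line's arm used BT-549-conditioned medium. Medium then transferred to BT-549 cells for 3 h. Cells seeded 4×10^5 per 6 cm dish, grown 48 h to ~80% confluence; BT-549 medium carried 0.023 U/mL insulin. Phospho-Akt T308 read by Western blot of clarified lysates; n=3.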

[3] = system: p-Akt T308 (PI3K/Akt pathway) in prostate cancer C4-2 cells; experiment: p-Akt T308 Western blot in C4-2 cells; format: cell-based
Summary of the method: (§2)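 BT-549 cells (RPMI 1640, 10% FBS, 0.023 U/mL insulin) and C4-2 cells (RPMI 1640, 10% FBS) were seeded at 4×105 per 6 cm dish, grown 48 h to about 80% confluence, then moved to serum-free medium. Dosing was a 30 min concentration series with DMSO control, or a 3 h series or 30 min–6 h time course with PBS control. Lysates went to 12% SDS-PAGE and were probed for p-Akt T308, Akt and β-actin, with infrared detection and densitometry.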

[4] = system: p-Akt T308 (PI3K/Akt pathway) in breast cancer BT-549 cells; experiment: p-Akt T308 Western blot in BT-549 cells; format: cell-based
Summary of the method: as §2

[5] = system: p-Akt T308 in C4-2LucBAD cells; experiment: p-Akt T308 Western blot in C4-2LucBAD cells; format: cell-based; settings: 3 h, dose-response, control PBS
Summary of the method: as §1

[6] = system: purified active human PSA; p-Akt T308 in BT-549 cells; experiment: Cleavage of compound 11 with purified PSA, then p-Akt T308 in BT-549 cells; format: cell-based; settings: 11 without PSA, added to BT-549 cells for 30 min
Summary of the method: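 Test compound was pre-incubated 6 h at 37 °C in 50 mM Tris-HCl, 0.1 M NaCl, pH 7.8 with increasing concentrations of enzymatically active PSA purified from human semen. It was then applied for 30 min to serum-starved BT-549 cells, maintained in RPMI 1640 with 10% FBS and 0.023 U/mL insulin. p-Akt T308 was read by Western blot against a PBS control, in three independent experiments.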

[7] = system: p-Akt T308 in glioblastoma-astrocytoma U-87 MG cells; experiment: p-Akt T308 Western blot in U-87 MG cells; format: cell-based; settings: U-87 MG cells (no PSA) incubated with 11, 3 h, control PBS
Summary of the method: as §1

C4-2LucBAD cells [8] = experiment: Caspase 3 assay in C4-2LucBAD cells; format: cell-based
C4-2LucBAD cells [9] = settings: C42LucBAD cells that ectopically express BAD; cited from earlier work
Water solubility = settings: qualitative statement

Molecule: Mu-LEHSSKLQL-8-(4-(Hydroxymethyl)phenyl)-2-morpholino-4H-chromen-4-one [Compound 11]
p-Akt T308 levels [1]: dose-dependent reduction | p-Akt T308 levels in BT-549 cells after 11 incubated in BT-549 conditioned media [2]: had no effects | p-Akt T308 levels ([3]; C4-2 cells incubated with 11, 3 h, dose-response, control PBS): dose-dependent reduction | p-Akt T308 levels, time course ([3]; C4-2 cells treated with 11 from 30 min to 6 h, vs control, Western blot, three independent experiments): time-dependent reduction | p-Akt T308 levels ([4]; BT-549 cells (no PSA) incubated with 11, 3 h, control PBS): No significant reduction | p-Akt T308 levels, time course ([4]; BT-549 cells treated with 11 from 30 min to 6 h, Western blot, three independent experiments): no significant differences | p-Akt T308 levels [5]: dose-dependent reduction | p-Akt T308 levels in BT-549 cells, 11 without enzymatically active PSA [6]: had no effect | p-Akt T308 levels [7]: No significant reduction | Caspase 3 activity compared with active inhibitor (C4-2LucBAD cells [8]; 6 h): Somewhat lower levels | Caspase 3 activity (apoptosis) (C4-2LucBAD cells [8]; 6 h after administration, fluorogenic substrate Ac-DEVD-7-amido-4-trifluoromethylcoumarin, n=2, vs DMSO control): increased

water solubility (Water solubility): poor water solubility
Molecule: O=c1cc(N2CCOCC2)oc2c(-c3ccccc3)cccc12 [LY294002]
induction of apoptosis (C4-2LucBAD cells [9]): induces apoptosis

Molecule: CC(C)CC(N)C(=O)OCc1ccc(-c2cccc3c(=O)cc(N4CCOCC4)oc23)cc1 (stereo not shown) [Compound 10, 4-(2-morpholino-4-oxo-4H-chromen-8-yl) benzyl-2-amino-4-methylpentanoate]
PI3 kinase inhibitory potency relative to LY294002 ([3]; C4-2 and BT-549 cells, p-Akt T308 read-out, 30 min): comparable to LY294002 | concentration that completely inhibited Akt phosphorylation ([3]; C4-2 cells, 30 min, dose-response analysis): 30 µM | concentration that completely inhibited Akt phosphorylation ([4]; BT-549 cells, 30 min, dose-response analysis): 30 µM
